The values below come from ChEMBL document CHEMBL3864174, “Scaffold-Hopping of Aurones: 2-Arylideneimidazo[1,2-a]pyridinones as Topoisomerase IIα-Inhibiting Anticancer Agents” (ACS Med Chem Lett, 2016).

The source made the active and inactive calls. The calls are words filed in the database; no cut-off is given here.

The nature of series [1]: Cytotoxicity against African green monkey Vero cells assessed as cells growth inhibition after 48 hrs by MTT assay. The settings on record: for IC50 at 48 h: African green monkey (Chlorocebus sabaeus), Vero cells; for Activity: chlorocebus sabaeus, vero, 48 h. Type of series: toxicity, cell-based, Chlorocebus sabaeus. Put shortly:
(§1)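 MTT colorimetric assay. HEK-293T (kidney line) and VERO cells were tested, and the IC50 was taken as the concentration giving 50% growth inhibition.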

Series [2] concerns the target DNA topoisomerase 2-alpha (Homo sapiens) (UniProt P11388). Nature of the series: Inhibition of human Topo2alpha-mediated kDNA decatenation at 100 uM after 30 mins by SDS-based agarose gel electrophoresis.
Series [3] can be described thus: Cytotoxicity against human MDA-MB-231 cells assessed as reduction in cell viability after 48 hrs by MTT assay. It is filed as functional, cell-based. The note with it: MDA-MB-231, 48 h.
The test system of series [4] is HEK-293T. Nature of the series: (§2) Cytotoxicity against HEK293T cells assessed as reduction in colony formation after 48 hrs by crystal violet-staining based assay. Type of series: functional. The note with it: Homo sapiens.
Series [5] in a line: (§3) Cytotoxicity against HEK293T cells assessed as cells growth inhibition after 48 hrs by MTT assay. Type of series: functional, cell-based. The note with it: Homo sapiens, HEK-293T. In a few lines:
as §1
On the technique in general: Tetrazolium assays rely on reduction of a dye to a coloured formazan, in cell work by metabolically active cells.

For series [6], the system named is HEK-293T. The description is as §3. Type of series: functional, cell-based. The note with it: Homo sapiens. In a few lines:
as §1

In series [7] the test system is MCF7. Description: Cytotoxicity against human MCF7 cells assessed as reduction in colony formation after 48 hrs by crystal violet-staining based assay. It is filed as functional, cell-based.
Series [8] is described as follows: Cytotoxicity against human MDA-MB-468 cells assessed as reduction in cell viability after 48 hrs by MTT assay. The settings on record: MDA-MB-468, 48 h. It is filed as functional, cell-based.
The test system of series [9] is MCF7. Nature of the series: Cytotoxicity against human MCF7 cells assessed as cells growth inhibition after 48 hrs by MTT assay. It is filed as functional, cell-based.
Series [10] is described as follows: Cytotoxicity against African green monkey Vero cells assessed as reduction in colony formation after 48 hrs by crystal violet-staining based assay. It is filed as toxicity, cell-based. The note with it: chlorocebus sabaeus; for Activity: vero, 48 h; for CC50 at 48 h: Vero cells, read-out: LC50.
Series [11] can be described thus: as §2. It is filed as functional. The settings on record: Homo sapiens, HEK-293T, read-out: LC50 (the source's name).
Series [12] in a line: Cell cycle arrest in human MCF7 cells assessed as accumulation at G0 phase at 2000 nM after 48 hrs by propidium iodide-staining based FACS analysis. It is filed as functional. A general note: In flow cytometry, cells or beads pass a laser one at a time.
Series [13] is described as follows: Inhibition of tubulin polymerization in human MCF7 cells assessed as suppression of protein assembly after 15 mins by spectrophotometric analysis. Type of series: cell-based.
The nature of series [14]: Cell cycle arrest in human MCF7 cells assessed as accumulation at G2/M phase at 2000 nM after 48 hrs by propidium iodide-staining based FACS analysis. Type of series: functional.
The target of series [15] is DNA topoisomerase 2-alpha (Homo sapiens) (UniProt P11388). Description: Poison activity at human Topo2alpha using pUC19 as substrate assessed as DNA cleavage-complex formation at 100 uM measured after 20 mins by ethidium bromide staining based SDS-agarose gel electrophoresis.
The nature of series [16]: Cell cycle arrest in human MCF7 cells assessed as accumulation at subG1 phase at 100 nM after 48 hrs by propidium iodide-staining based FACS analysis (reference value: 0.8 +/- 0.1 %). It is filed as functional.
Series [17] has as its system MCF7. Nature of the series: Inhibition of topoisomerase in human MCF7 cell nuclear lysates assessed as reduction in relaxation of supercoiled plasmid DNA NFkB substrate at 10 to 70 nM after 30 mins by ethidium bromide-staining based agarose gel electrophoresis. In a few lines:
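Ex vivo topoisomerase assay using MCF-7 nuclear lysate with NFkB plasmid as substrate. Compound ranged from 10 nM to 75 nM, with lanes for plasmid alone and untreated lysate, and an etoposide lane at 45 µM.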

Series [18] can be described thus: Binding affinity to DNA (unknown origin) assessed as occurrence of hypochromism after 1 hr by UV-Vis spectrophotometric analysis. Put shortly: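 UV absorption of DNA near 260 nm, recorded with and without increasing compound concentrations; hypochromism was taken as the binding read-out.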
Series [19] can be described thus: Cell cycle arrest in human MCF7 cells assessed as accumulation at G2/M phase at 70 nM after 48 hrs by propidium iodide-staining based FACS analysis (reference value: 41 +/- 2.8 %). Type of series: functional.

DNA topoisomerase 2-alpha (Homo sapiens), sequence (P11388 whole entry): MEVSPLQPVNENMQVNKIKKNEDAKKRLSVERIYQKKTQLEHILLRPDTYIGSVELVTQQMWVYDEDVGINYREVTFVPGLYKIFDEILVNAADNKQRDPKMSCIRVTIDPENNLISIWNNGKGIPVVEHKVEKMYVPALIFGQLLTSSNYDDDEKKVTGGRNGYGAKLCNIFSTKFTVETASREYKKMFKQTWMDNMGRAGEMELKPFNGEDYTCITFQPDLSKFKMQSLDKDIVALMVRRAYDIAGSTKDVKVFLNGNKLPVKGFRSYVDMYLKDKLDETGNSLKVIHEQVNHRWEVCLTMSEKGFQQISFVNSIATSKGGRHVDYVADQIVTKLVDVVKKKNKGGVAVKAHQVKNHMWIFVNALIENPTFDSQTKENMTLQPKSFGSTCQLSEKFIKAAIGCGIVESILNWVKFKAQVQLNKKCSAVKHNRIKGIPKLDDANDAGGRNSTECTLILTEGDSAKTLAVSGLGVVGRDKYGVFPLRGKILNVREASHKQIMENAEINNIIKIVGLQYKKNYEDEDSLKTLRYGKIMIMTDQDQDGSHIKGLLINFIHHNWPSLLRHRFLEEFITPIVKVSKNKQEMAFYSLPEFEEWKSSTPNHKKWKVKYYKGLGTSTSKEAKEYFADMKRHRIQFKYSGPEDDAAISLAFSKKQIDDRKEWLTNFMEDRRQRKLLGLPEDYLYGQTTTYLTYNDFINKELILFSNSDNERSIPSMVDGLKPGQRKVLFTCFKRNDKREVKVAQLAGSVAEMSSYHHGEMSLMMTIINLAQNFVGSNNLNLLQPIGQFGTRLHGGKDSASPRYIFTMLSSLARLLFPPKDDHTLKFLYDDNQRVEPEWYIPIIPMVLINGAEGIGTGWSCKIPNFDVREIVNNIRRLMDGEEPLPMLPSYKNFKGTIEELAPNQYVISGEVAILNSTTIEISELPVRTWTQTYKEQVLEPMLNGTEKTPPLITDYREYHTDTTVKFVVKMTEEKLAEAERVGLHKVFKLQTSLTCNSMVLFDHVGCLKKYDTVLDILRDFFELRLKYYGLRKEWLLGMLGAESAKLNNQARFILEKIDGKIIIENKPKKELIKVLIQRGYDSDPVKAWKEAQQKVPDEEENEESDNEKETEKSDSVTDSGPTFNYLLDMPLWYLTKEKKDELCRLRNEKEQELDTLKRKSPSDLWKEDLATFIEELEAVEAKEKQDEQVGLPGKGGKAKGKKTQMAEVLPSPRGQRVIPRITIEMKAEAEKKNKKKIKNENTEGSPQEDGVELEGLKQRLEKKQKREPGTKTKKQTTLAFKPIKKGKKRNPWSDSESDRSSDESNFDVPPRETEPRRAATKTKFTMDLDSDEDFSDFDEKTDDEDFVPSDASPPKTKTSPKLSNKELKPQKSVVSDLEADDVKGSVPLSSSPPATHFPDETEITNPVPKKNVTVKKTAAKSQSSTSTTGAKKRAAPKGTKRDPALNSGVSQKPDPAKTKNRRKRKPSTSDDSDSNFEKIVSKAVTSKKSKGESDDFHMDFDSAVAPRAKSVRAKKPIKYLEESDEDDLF

On to `COc1ccc(/C=C2\Oc3ccccc3C2=O)cc1` [4'-METHOXY-AURONE], for which the IC50 (in general, the midpoint of a concentration-inhibition curve) at 48 h in series [1] came to 2.5 µM. Besides, the Activity result (in [1]; in the series with HEK-293T [4]; with MCF7 [7]; in series [10]) was “Dose-dependent effect” throughout. The inhibition entry in series [2] was “Active”. Further, the figures for the IC50 in [3], in series [5] and in series [8] were 0.6 to 0.84 µM, 0.7 µM and 0.6 to 0.84 µM, respectively. Further, the “growth inhibition (GI)” value with HEK-293T [6] and in the series on MCF7 [9] was “Dose-dependent effect” in each case.

For the molecule `O=C1/C(=C/c2ccc(O)cc2)N=C2C=CC=CN12`, the IC50 at 48 h in series [1] was 1.5 µM. For the same molecule, the CC50 in [11] came to 0.05 µM. Also, the 50% inhibitory concentration (IC50) in [5] turned out to be 0.04 µM. For the same molecule, in the series with MCF7 [7], the outcome was Active. Further, the CC50 at 48 h in series [10] worked out at 1.5 µM.

Turning to `CC1=CN2C(=O)/C(=C/c3ccc(Cl)cc3)N=C2C=C1`, in series [2], the inhibition result was “Active”.

As for `O=C1/C(=C/c2ccc(Cl)cc2)N=C2C=CC(Br)=CN12`, the inhibition entry in series [2] is “Active”.

For `COc1ccc(/C=C\c2cc(OC)c(OC)c(OC)c2)cc1O` [COMBRETASTATIN A4], the result in series [12] and in [14] was Active. In series [13], the IC50 is 2.5 µM.

On to `COc1ccc(OC)c(/C=C2\N=C3C=CC=CN3C2=O)c1`, for which, in series [1], the concentration for half-maximal inhibition (IC50) at 48 h was found to be 1.5 µM. Besides, the inhibition entry in series [2] was “Active”. The CC50 in series [11] is 0.06 µM. For the same molecule, the IC50 in [5] amounted to 0.15 µM. Besides, the outcome with MCF7 [7] was Active. The CC50 at 48 h in [10] turned out to be 1.5 µM.

For `O=C1/C(=C/c2ccc(Br)cc2)N=C2C=CC=CN12`, the IC50 at 48 h in [1] is 0.2 µM. Moreover, the Activity result in series [1] was “Dose-dependent effect”; with HEK-293T [4], “Dose-dependent effect”; in the series with MCF7 [7], “Dose-dependent effect”; in series [16], 19.9%; in series [19], 33.2%; in series [10], “Dose-dependent effect”. In addition, the outcome in series [15] was Active. For the same molecule, the inhibition entry (in [2]; in the series with MCF7 [17]) was “Active” in each case. Besides, the IC50 in [3] was determined as 0.076 µM; in [5], 0.045 µM; in series [8], 0.07 µM; in [13], 0.06 µM. Besides, in [11], the CC50 came out at 0.02 µM. The “growth inhibition (GI)” value in the series with HEK-293T [6] and in the series with MCF7 [9] was “Dose-dependent effect” in each case. Moreover, the Kb in [18] worked out at 2.5e+06 M⁻¹. For the same molecule, the CC50 at 48 h in [10] came to 1.5 µM.

On to `O=C1/C(=C/c2ccc(Cl)cc2)N=C2C=CC=CN12`, for which, in series [1], the IC50 at 48 h was determined as 0.2 µM. Besides, the inhibition entry in series [2] is “Active”. The CC50 in series [11] amounted to 0.04 µM. In series [5], the IC50 worked out at 0.03 µM. Also, the result in the series with MCF7 [7] was Active. In addition, in series [10], the CC50 at 48 h was 1.5 µM.

Turning to `O=C1/C(=C/c2ccc(Cl)cc2)N=C2C=CC(Cl)=CN12`, the IC50 at 48 h in [1] came out at 1.5 µM. Further, the inhibition result in series [2] was “Active”. In addition, the CC50 in series [11] came to 0.04 µM. In addition, the IC50 in [5] came to 0.045 µM. In addition, in the series with MCF7 [7], the outcome was Active. Also, the CC50 at 48 h in series [10] was found to be 1.5 µM.

Take `COc1cc(/C=C2\N=C3C=CC=CN3C2=O)cc(OC)c1OC`: the IC50 at 48 h in series [1] came out at 0.2 µM. Moreover, the CC50 in series [11] worked out at 0.055 µM. The IC50 in series [5] amounted to 0.01 µM. For the same molecule, the outcome in the series with MCF7 [7] was Active. Also, in [10], the CC50 at 48 h came out at 1 µM.

As to `O=C1/C(=C/c2ccc(Cl)cc2)N=C2C(Br)=CC(Br)=CN12`, in series [2], the inhibition entry was “Active”.

Consider `O=C1/C(=C/c2ccc(Br)cc2)Oc2ccccc21`, for which, in [1], the IC50 at 48 h was 2.4 µM. The Activity result (in [1]; in the series on HEK-293T [4]; in the series on MCF7 [7]; in series [10]) was “Dose-dependent effect” throughout. The inhibition result in series [2] is “Active”. For the same molecule, the IC50 was 0.6 to 0.84 µM in series [3], 0.9 µM in [5] and 0.6 to 0.84 µM in [8]. Also, the “growth inhibition (GI)” value in the series on HEK-293T [6] and with MCF7 [9] was “Dose-dependent effect” in each case.

For `COc1ccc(/C=C2\N=C3C=CC(Cl)=CN3C2=O)cc1`, in series [1], the IC50 at 48 h was found to be 1.5 µM. Further, the CC50 in series [11] is 0.04 µM. For the same molecule, in series [5], the IC50 turned out to be 0.08 µM. Also, in the series with MCF7 [7], the outcome was Active. The CC50 at 48 h in [10] amounted to 1.5 µM.

Turning to `COc1cccc(/C=C2\N=C3C=CC=CN3C2=O)c1`, the IC50 at 48 h in series [1] stood at 1.5 µM. Moreover, the inhibition result in series [2] was “Active”. For the same molecule, in series [11], the CC50 came out at 0.075 µM. Also, the IC50 in [5] is 0.08 µM. Besides, the result in the series with MCF7 [7] was Active. For the same molecule, the CC50 at 48 h in [10] was determined as 1.5 µM.

As for `CN(C)c1ccc(/C=C2\N=C3C=CC=CN3C2=O)cc1`, in [2], the inhibition result was “Active”.

With `COc1cc([C@@H]2c3cc4c(cc3[C@@H](O[C@@H]3O[C@@H]5CO[C@@H](C)O[C@H]5[C@H](O)[C@H]3O)[C@H]3COC(=O)[C@H]23)OCO4)cc(OC)c1O` [ETOPOSIDE], the IC50 at 48 h in series [1] was 50 µM. In [2], the inhibition entry was “Active”. For the same molecule, the IC50 in [5] came out at 22 µM.
